The list is not random: actives were taken first. Their share in the collection is about 27%.
CYP2C19 activ = cytochrome P450 2C19 (human) activation. recombinant CYP2C19, luciferin-H EGE luminescence; active compounds read high; 0 = fully inhibited enzyme, 1 = untreated enzyme. 96,000 tested, under 10 active. activation factor at 5 µM. AID 1025. P33261;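 active = activation factor of at least 2 at 5 µM in the primary screen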;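 also: 0 = wells with 2.5 mM tranylcypromine and 1 = vehicle-only wells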
HIV Rev-RRE inh = disrupts HIV-1 Rev binding to RRE RNA; P05866; actives 0.79% (n = 97,000); Rev peptide-RRE RNA binding, FRET; inhibition, % at 8 µM;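 active = inhibition above the screen-wide mean plus 3 SD, cut at about 35% in these data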;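 also: 0% = median DMSO wells and 100% = median Neomycin B control wells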
Target sequence (P05866 whole entry, looked up): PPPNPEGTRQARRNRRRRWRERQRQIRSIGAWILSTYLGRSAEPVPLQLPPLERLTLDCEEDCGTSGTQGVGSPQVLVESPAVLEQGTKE
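Test system: labelled RRE RNA duplex and labelled Rev peptide. Times: 5 min compound–RNA preincubation, then 15 min with peptide, 25 °C. Doses: single-dose 8 µM. Measured by: FRET, excitation 480 nm, emission 540 nm donor and 671 nm acceptor. Measure: % inhibition of FRET ratio versus controls.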
CYP2C9 inhib = inhibitors of human CYP2C9; P11712; CYP2C9 Supersomes, luciferin-H conversion, luminescence; inhibition, % at 5 µM; actives 20% (n = 96,000); AID 777;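 active = blocking of liver enzyme CYP2C9 beyond about 50% at 5 µM, limit read from the data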
Target sequence (P11712 whole entry, looked up): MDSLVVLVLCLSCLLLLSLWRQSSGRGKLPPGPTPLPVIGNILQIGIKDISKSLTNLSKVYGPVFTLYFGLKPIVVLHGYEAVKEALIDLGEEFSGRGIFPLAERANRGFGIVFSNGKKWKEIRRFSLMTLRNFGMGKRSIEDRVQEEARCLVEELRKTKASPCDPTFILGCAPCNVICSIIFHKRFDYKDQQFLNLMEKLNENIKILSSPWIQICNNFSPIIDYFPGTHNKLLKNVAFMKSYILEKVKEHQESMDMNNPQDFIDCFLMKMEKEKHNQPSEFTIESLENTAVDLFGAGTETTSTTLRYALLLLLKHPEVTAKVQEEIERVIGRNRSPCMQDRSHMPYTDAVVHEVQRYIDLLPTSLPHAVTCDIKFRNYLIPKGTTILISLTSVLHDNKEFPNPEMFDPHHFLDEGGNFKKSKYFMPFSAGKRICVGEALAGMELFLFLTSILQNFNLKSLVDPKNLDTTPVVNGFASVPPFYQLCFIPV
CYP2C9 act = activators of human CYP2C9 | P11712 | recombinant CYP2C9, luciferin-H conversion, luminescence; active compounds read high; factor 1 = untreated enzyme, 0 = blocked | activation factor at 5 µM | actives 1.4% (n = 96,000) | AID 1024;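 active = activation factor of 2 or more for CYP2C9 at a 5 µM dose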;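 also: 0 = sulfaphenazole-blocked wells and 1 = vehicle-only wells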
CYP2C19 inh = blocks human cytochrome P450 2C19; P33261; CYP2C19 Supersomes, luciferin-H EGE luminescence, 30 min; inhibition, % at 5 µM; actives 21% (n = 96,000);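 active = CYP2C19 inhibition above a set limit at 5 µM in the primary screen, cut at about 50% in these data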;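 also: plate controls were negative control wells for no effect and 2.5 mM tranylcypromine positive control for full effect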
Cav3 T inh = human Cav3.2 channel inhibition, primary screen; Cav3.2-expressing cells, Fluo-4 calcium fluorescence FDSS; active compounds read low; B-score at 10 µM; actives 4% (n = 100,000);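 active = single-dose well whose peak fluorescence ratio is a statistical outlier from its plate by either plate-standardised score or position-corrected B-score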
* = called active by the depositor; · = no result given.

SMILES | CYP2C19 activ | HIV Rev-RRE inh | CYP2C9 inhib | CYP2C9 act | CYP2C19 inh | Cav3 T inh
COC(=O)C[C@](O)(CCCC(C)(C)O)C(=O)O[C@@H]1C(OC)=C[C@]23CCCN2CCc2cc4c(cc2[C@H]13)OCO4 | · | · | · | · | · | 0.73
CN(C)S(=O)(=O)Nc1ccc2c(c1)OCO2 | 0.2 | · | 25 | 0.8 | 76* | 0.58
CC(C)C(c1nnnn1Cc1ccc(F)cc1)N1CCN(C(=O)c2ccco2)CC1 (configuration not stated) | 0.5 | 7 | 62* | 0.4 | 50* | 0.63
CC(=O)Nc1ccc(SC(C)C(=O)NC(N)=O)cc1 (configuration not stated) | 1.2 | 0 | 18 | 0.8 | -16 | 0.68
CCn1c(SCc2nc3ccccc3c(=O)[nH]2)nnc1-c1cccnc1 | 0.1 | 0 | -6 | 1.1 | 90* | -0.5
O=C(NC1CCCCCC1)C1CCCN1S(=O)(=O)c1cccc2cccnc12 (configuration not stated) | 0.2 | 8 | -5 | 1.1 | 75* | -0.039
Nc1nc(-c2ccc3c(c2)NC(=O)CO3)cs1 | 1 | 11 | 3 | 1 | 2 | ·
Cc1cc(C)n(Cc2ccc(Cl)c(Cl)c2)c(=O)c1S(=O)(=O)c1ccccc1 | 1 | 9 | -8 | 1.1 | 2 | ·
CC1Sc2ccccc2N(CC(=O)N(C(C)C)C(C)C)C1=O (configuration not stated) | 0.7 | -1 | -5 | 1.1 | 26 | 0.059
COc1ccccc1OCC(O)CN1CCN(CC(=O)Nc2c(C)cccc2C)CC1 (configuration not stated) | · | · | · | · | · | 1.7
COc1cc(C)nc(N2CCC(C(=O)NC3CCCCC3)CC2)n1 | 0.5 | 6 | 28 | 0.7 | 46 | 1
O=c1cc(CSc2nnc(Nc3ccccc3)s2)nc2sccn12 | 1 | 18 | 40 | 0.6 | 3 | 0.02
CCc1cccc2c(C(=O)COC(=O)c3nn(C)c(=O)c4ccccc34)c[nH]c12 | 0.1 | 6 | 88* | 0.1 | 94* | ·
O=C(c1ccco1)N1CCN(CCOCCOc2cccc3ccccc23)CC1 | 0.3 | 4 | 57* | 0.4 | 68* | -0.42
O=C1C2CC=CCC2C(=O)N1c1n[nH]c(Cc2ccccc2)n1 (configuration not stated) | 1 | 8 | -6 | 1.1 | -2 | -0.12
CC(C)Cc1cc(C(=O)Nc2c(F)cc(F)cc2Br)no1 | 0.3 | 7 | 2 | 1 | 68* | -0.42
Cc1cc(N2CCN(S(=O)(=O)c3ccc(Cl)cc3)CC2)c2ccccc2n1 | 0.2 | 14 | 40 | 0.6 | 82* | -1.9
CCCNC(=O)Cn1c(=O)oc2ccccc21 | 0.3 | 4 | -6 | 1.1 | 74* | 1.1
O=C(N/N=C/c1ccc(F)cc1)c1ccc(Br)cc1 | 0.9 | -5 | -8 | 1.1 | 6 | 0.34
COc1cc(CNCCO)cc(Br)c1OCc1cccs1 | 0.6 | -12 | -17 | 1.2 | 44 | 0.018
Nc1nc2n(n1)C(c1cccc(Cl)c1)CC(c1ccc(F)cc1)N2 (configuration not stated) | 0.1 | 2 | 14 | 0.9 | 89* | 0.64
Cc1noc(C)c1COc1cccc(C(=O)OC(C)C(=O)Nc2ccc3c(c2)OCO3)c1 (configuration not stated) | 0.6 | 16 | 81* | 0.2 | 37 | -3.2
CN1CCN(S(=O)(=O)c2cccc(C(=O)Nc3sc4c(c3C(N)=O)CCCC4)c2)CC1 | 1 | · | 33 | 0.7 | -1 | -0.6
Cc1cc(Cl)ccc1NC(=S)NCCC(c1ccccc1)c1ccccc1 | 0.1 | -2 | 85* | 0.2 | 88* | -3.6*
CCOC(=O)C1CCCN(Cc2ccccc2OCC)C1 (configuration not stated) | 0.5 | 6 | 3 | 1 | 47 | -0.58
SMILES | CYP2C19 activ | HIV Rev-RRE inh | CYP2C9 inhib | CYP2C9 act | CYP2C19 inh | Cav3 T inh
Cc1ccc(-c2cc(C(=O)NCc3cnn(C)c3C)c3cc(Br)ccc3n2)cc1 | 0.9 | -4 | 63* | 0.4 | 13 | -0.6
COc1ccc(-n2c(N3CCN(C)CC3)nc3sc4c(c3c2=O)CCCCC4)cc1 | 0.4 | · | 41 | 0.6 | 64* | -0.079
O=C(OCc1nnc(-c2ccccc2)o1)c1cc(=O)c2ccccc2o1 | 1 | 0 | -5 | 1.1 | 0 | 0.06
O=C(NCC(c1cccnc1)N1CCN(c2ccccc2F)CC1)C1CCCCC1 (configuration not stated) | 0.2 | -1 | 49 | 0.5 | 79* | 1.9
COC(=O)C1=C(C)N(Cc2ccc(OC)cc2)C(=O)C1 | 0 | 4 | 34 | 0.7 | 97* | -0.51
Cc1ccc(C2(c3ccc(C)cc3)CC2C(=O)Nc2ccc([N+](=O)[O-])cc2O)cc1 (configuration not stated) | 0.8 | -1 | 75* | 0.2 | 20 | -1.9
O=C(Nc1ccccc1)c1cccc(S(=O)(=O)N2CCCCC2)c1 | 0.4 | 2 | 48 | 0.5 | 58* | -1.7
C/C(N)=C(/C#N)C(=O)CSc1nnnn1-c1ccccc1 | 0.4 | 3 | -11 | 1.1 | 64* | ·
COc1cc(OC)cc(C(=O)NC2CCN(Cc3nnnn3Cc3cccs3)CC2)c1 | 0.5 | 3 | -13 | 1.1 | 47 | 1.9
Cc1nn(-c2ccccc2)nc1CNC(=O)C(C)Cc1ccccc1 (configuration not stated) | · | · | · | · | · | -0.62
CCS(=O)(=O)N1CCC(C(=O)NCCCN2CCN(c3ccccc3F)CC2)CC1 | 1 | -1 | 7 | 0.9 | -4 | ·
COc1ccc(CC(=O)N2N=C(C)CC2(O)c2cccnc2)cc1 (configuration not stated) | 0.7 | 3 | 24 | 0.8 | 27 | -0.18
CC1(OC(=O)CCc2ccccc2)C(=O)C=C2C=C(c3ccc(C#N)cc3)N(CCc3c[nH]c4ccccc34)C=C2C1=O (configuration not stated) | · | · | · | · | · | 0.69
O=c1[nH]c(SCCOc2ccccc2)nc2ccccc12 | 0.9 | 9 | 11 | 0.9 | 6 | 0.12
CCCc1cc(=O)n2[nH]c(Cc3ccccc3)nc2n1 | 1 | -1 | 27 | 0.7 | -3 | 0.76
Cn1c(=O)c2c(nc(SCCCC#N)n2Cc2c(F)cccc2Cl)n(C)c1=O | 0.9 | 7 | 59* | 0.4 | 14 | 0.35
COc1ccc(-c2nc(CSCC(=O)NC3CCCc4ccccc43)c(C)o2)cc1 (configuration not stated) | 0.4 | 3 | 58* | 0.4 | 63* | -8.2*
Cc1ccc(SC(CC(=O)c2ccc(C)cc2)C(=O)O)cc1 (configuration not stated) | 0.6 | 3 | 95* | 0.1 | 45 | 0.68
COc1cc2c3c(c1)C1(C(=O)N3C(C)(C)C=C2C)C(C#N)=C(N)Oc2cc(O)ccc21 (configuration not stated) | 0.5 | 3 | 89* | 0.1 | 51* | -2.2
CCOC(=O)N1CCC(NC(=O)Cn2c3c(c(-c4ccccc4Cl)cc2=O)CCC3)CC1 | 0.5 | · | 54* | 0.5 | 46 | -0.27
Cn1c(SCCOc2cccc(Cl)c2)nnc1-c1ccncc1 | 0.1 | 4 | 21 | 0.8 | 92* | -0.29
